Data on six molecules can be found in ChEMBL document CHEMBL1123134, “Diterpenoid sweeteners. Synthesis and sensory evaluation of stevioside analogues with improved organoleptic properties” (1985).

Holding throughout (assay type): functional
For assay [1], the species on record is Homo sapiens. The assay is described as follows: Sensory evaluation was done for sweetness at a concentration of 650 p.p.m. against compound potency calculated on weight basis. The procedure, abridged:
(§1)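 Sweetness tasted in solutions held near pH ~7, so carboxylic acids are ionized. Potency is reported two ways: on a weight basis (Pw) and on a molar basis (Pm).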

The species named for assay [2] is Homo sapiens. Put plainly: Sensory evaluation was done at a concentration of 650 p.p.m. against property of bitterness. The procedure, abridged:
(§2)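 Aqueous sample solutions were tasted at about pH 7, so carboxylic acids were in ionized form.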

For assay [3], the species on record is Homo sapiens. The assay is described as follows: Sensory evaluation was done for sweetness at a concentration of 650 p.p.m. against sample intensity relative to 10% sucrose. In a few lines: as §1
The species named for assay [4] is Homo sapiens. Put plainly: Sensory evaluation was done at a concentration of 650 p.p.m. against other properties. In a few lines:
as §2

The species named for assay [5] is Homo sapiens. The assay is described as follows: Sensory evaluation was done for sweetness at a concentration of 650 p.p.m. against compound potency calculated on a molar basis. The procedure, abridged: as §1
The species named for assay [6] is Homo sapiens. Put plainly: Sensory evaluation was done at a concentration of 650 p.p.m. against property of sweetness. The procedure, abridged:
as §2

The species named for assay [7] is Homo sapiens. Put plainly: Sensory evaluation was done for sweetness at a concentration of 1000 p.p.m. against sample intensity relative to 10% sucrose. In a few lines:
as §2

The species named for assay [8] is Homo sapiens. The assay is described as follows: Sensory evaluation was done at a concentration of 1000 p.p.m. against other properties. The procedure, abridged:
as §2

The species named for assay [9] is Homo sapiens. Put plainly: Sensory evaluation was done at a concentration of 1000 p.p.m. against property of bitterness. In a few lines:
as §2

Assay [10] is filed under the species Homo sapiens. Put plainly: Sensory evaluation was done at a concentration of 1000 p.p.m. against property of sweetness. In a few lines:
as §2

The species named for assay [11] is Homo sapiens. Put plainly: Sensory evaluation was done for sweetness at a concentration of 1000 p.p.m. against compound potency calculated on weight basis. The procedure, abridged: (§3)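 Solutions were tasted at about pH 7. Sweetness potency was expressed two ways: Pw, calculated on a weight basis, and Pm, calculated on a molar basis.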
For assay [12], the species on record is Homo sapiens. Put plainly: Sensory evaluation was done for sweetness at a concentration of 1000 p.p.m. against compound potency calculated on a molar basis. The procedure, abridged: as §3
The species named for assay [13] is Homo sapiens. The assay is described as follows: Sensory evaluation was done at a concentration of 750 p.p.m. against property of bitterness. The procedure, abridged: as §2
Assay [14] is filed under the species Homo sapiens. The assay is described as follows: Sensory evaluation was done for sweetness at a concentration of 750 p.p.m. against compound potency calculated on a molar basis. In a few lines: as §1
Assay [15] is filed under the species Homo sapiens. The assay is described as follows: Sensory evaluation was done for sweetness at a concentration of 750 p.p.m. against compound potency calculated on weight basis. The procedure, abridged:
as §1

The species entered for assay [16] is Homo sapiens. Put plainly: Sensory evaluation was done for sweetness at a concentration of 750 p.p.m. against sample intensity relative to 10% sucrose. The procedure, abridged:
as §1

The species named for assay [17] is Homo sapiens. The assay is described as follows: Sensory evaluation was done at a concentration of 750 p.p.m. against property of sweetness. In a few lines:
as §2

The species named for assay [18] is Homo sapiens. Put plainly: Sensory evaluation was done at a concentration of 750 p.p.m. against other properties. In a few lines:
as §2

Assay [19] is filed under the species Homo sapiens. Put plainly: Sensory evaluation was done at a concentration of 500 p.p.m. against property of bitterness. In a few lines:
as §2

Assay [20] is filed under the species Homo sapiens. Put plainly: Sensory evaluation was done at a concentration of 500 p.p.m. against other properties. The procedure, abridged: as §2
For assay [21], the species on record is Homo sapiens. Put plainly: Sensory evaluation was done for sweetness at a concentration of 500 p.p.m. against compound potency calculated on a molar basis. The procedure, abridged:
as §1

The species entered for assay [22] is Homo sapiens. The assay is described as follows: Sensory evaluation was done for sweetness at a concentration of 500 p.p.m. against compound potency calculated on weight basis. The procedure, abridged: as §1
For assay [23], the species on record is Homo sapiens. The assay is described as follows: Sensory evaluation was done for sweetness at a concentration of 500 p.p.m. against sample intensity relative to 10% sucrose. The procedure, abridged: as §1
The species entered for assay [24] is Homo sapiens. Put plainly: Sensory evaluation was done at a concentration of 500 p.p.m. against property of sweetness. In a few lines:
as §2

As for `C=C1C[C@@]23CC[C@H]4[C@@](C)(CCC[C@@]4(C)C(=O)OCCCP(=O)([O-])O)[C@@H]2CC[C@]1(O[C@@H]1O[C@@H](CO)[C@@H](O)[C@H](O)[C@@H]1O[C@@H]1O[C@@H](CO)[C@@H](O)[C@H](O)[C@@H]1O)C3.[Na+]`, the Pw in the assay listed under Homo sapiens [1] was 120. Moreover, the Sensory evaluation is reported as 8 in the assay filed under Homo sapiens [2], 5 in the assay listed under Homo sapiens [4] and 87 in the assay filed under Homo sapiens [6]. This molecule also showed an Ip in the assay filed under Homo sapiens [3] of 0.8. Also, the Pm in the assay filed under Homo sapiens [5] is given as 280.

Regarding `C=C1C[C@@]23CC[C@H]4[C@@](C)(CCC[C@@]4(C)C(=O)OC(CCN)C(=O)O)[C@@H]2CC[C@]1(O[C@@H]1O[C@@H](CO)[C@@H](O)[C@H](O)[C@@H]1O[C@@H]1O[C@@H](CO)[C@@H](O)[C@H](O)[C@@H]1O)C3` (stereo partly specified), the Pw in the assay listed under Homo sapiens [1] was 170. Further, the Sensory evaluation is recorded as 18 in the assay filed under Homo sapiens [2], 3 in the assay filed under Homo sapiens [4] and 79 in the assay filed under Homo sapiens [6]. This molecule had an Ip in the assay filed under Homo sapiens [3] of 1.1. In the assay listed under Homo sapiens [5], the Pm is 360.

The molecule `CC1=CC(=O)NS(=O)(=O)O1` [ACESULFAME] gave an Ip in the assay filed under Homo sapiens [7] of 1. Besides, the Sensory evaluation is 1 in the assay filed under Homo sapiens [8], 16 in the assay filed under Homo sapiens [9] and 83 in the assay listed under Homo sapiens [10]. The Pw in the assay filed under Homo sapiens [11] is 100. Besides, the Pm in the assay listed under Homo sapiens [12] was 55.

As for `COC(=O)[C@H](Cc1ccccc1)NC(=O)[C@@H](N)CC(=O)O` [ASPARTAME], the Sensory evaluation in the assay listed under Homo sapiens [13] worked out at 0; in the assay listed under Homo sapiens [17] it was 100; in the assay listed under Homo sapiens [18], 0. In the assay filed under Homo sapiens [14], the Pm is reported as 85. In the assay filed under Homo sapiens [15], the Pw was 130. The Ip in the assay listed under Homo sapiens [16] is 1.

For `C=C1C[C@@]23CC[C@H]4[C@@](C)(CCC[C@@]4(C)C(=O)O[C@@H]4O[C@H](CO)[C@@H](O)[C@H](O)[C@H]4O)[C@@H]2CC[C@]1(O[C@@H]1O[C@H](CO)[C@@H](O)[C@H](O)[C@H]1O[C@@H]1O[C@H](CO)[C@@H](O)[C@H](O)[C@H]1O)C3` [STEVIOSIDE], the Sensory evaluation in the assay filed under Homo sapiens [19] was found to be 30; in the assay listed under Homo sapiens [20], 8; in the assay listed under Homo sapiens [24], 62. Further, the Pm in the assay listed under Homo sapiens [21] is recorded as 440. In addition, in the assay filed under Homo sapiens [22], the Pw is given as 190. The molecule further gave an Ip in the assay filed under Homo sapiens [23] of 0.9.

Turning to `C=C1C[C@@]23CC[C@H]4[C@@](C)(CCC[C@@]4(C)C(=O)[O-])[C@@H]2CC[C@]1(O[C@@H]1O[C@@H](CO)[C@@H](O)[C@H](O)[C@@H]1O[C@@H]1O[C@@H](CO)[C@@H](O)[C@H](O)[C@@H]1O)C3.[Na+]` [Steviolbioside], in the assay listed under Homo sapiens [7], the Ip is listed as 1. Moreover, the values for the Sensory evaluation in the assay filed under Homo sapiens [8], in the assay filed under Homo sapiens [9] and in the assay listed under Homo sapiens [10] were 0, 35 and 65, respectively. Further, in the assay listed under Homo sapiens [11], the Pw was 100. Also, the Pm in the assay filed under Homo sapiens [12] is given as 190.
